Here are results for 5 compounds from ChEMBL document CHEMBL1128288, “7-Azetidinylquinolones as antibacterial agents. 3. Synthesis, properties and structure-activity relationships of the stereoisomers containing a 7-(3-amino-2-methyl-1-azetidinyl) moiety” (J Med Chem, 1995).

The subject of data set [1] is Staphylococcus aureus. The data set can be described thus: In vivo efficacy as ED50 against Staphylococcus aureus HS-93 by oral administration in mice. Conditions: Staphylococcus aureus, po; read-out: ED50. In kind it is functional. A digest of the protocol:
(§1)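 Mice, 4 groups of 10, infected intraperitoneally with slightly more than the LD100 of the organism. A single oral dose was given immediately after infection, with four doses (one per group) chosen from in vitro activity. Survival was scored after one week. ED50 (total dose, mg/kg, protecting 50%) was interpolated among group survival rates.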

For data set [2], the system named is Escherichia coli. The experiment in a line: In vivo efficacy as ED50 against Escherichia coli HM-42 by oral administration in mice. It counts as functional. Conditions: Escherichia coli, po; read-out: ED50. A digest of the protocol: as §1
Data set [3] concerns Morganella morganii. The experiment in a line: In vitro antibacterial activity measured as minimum inhibitory concentration was evaluated on morganella morganii ATCC 8019 (Mm). In kind it is functional. Conditions: Morganella morganii, ATCC 8019; read-out: MIC. In short, it runs like this:
(§2)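 Serial 2-fold agar dilution in Mueller Hinton medium, run side by side with reference quinolones. Inoculum 10^5 cfu/mL; compound range 0.007–16 µg/mL.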

Data set [4] relates to Escherichia coli. The data set can be described thus: In vitro antibacterial activity measured as minimum inhibitory concentration, was evaluated on Escherichia coli ATCC 23559(Ec). The note with it: Escherichia coli, ATCC 23559; read-out: MIC. It counts as functional. In short, it runs like this:
as §2

For data set [5], the system named is Bacillus cereus. The data set can be described thus: In vitro antibacterial activity measured as minimum inhibitory concentration was evaluated on Bacillus cereus ATCC 11778 (Bc). It counts as functional. The note with it: Bacillus cereus, ATCC 11778; read-out: MIC. In short, it runs like this: as §2
Data set [6] relates to Proteus vulgaris. The data set can be described thus: In vitro antibacterial activity measured as minimum inhibitory concentration was evaluated on proteus vulgaris ATCC 8427 (Pv). Conditions: Proteus vulgaris, ATCC 8427; read-out: MIC. It counts as functional. In short, it runs like this: as §2
Data set [7] has as its system Enterobacter cloacae. The data set can be described thus: In vitro antibacterial activity measured as minimum inhibitory concentration, was evaluated on Enterobacter cloacae ATCC 23355 (Ecl). Conditions: Enterobacter cloacae, ATCC 23355; read-out: MIC. It counts as functional.
Data set [8] concerns Bacillus subtilis. The data set can be described thus: In vitro antibacterial activity measured as minimum inhibitory concentration was evaluated on Bacillus subtilis ATCC 6633(Bs). In kind it is functional. Conditions: Bacillus subtilis, ATCC 6633; read-out: MIC. A digest of the protocol:
as §2

Data set [9] concerns Pseudomonas aeruginosa. The experiment in a line: In vivo efficacy as ED50 against Pseudomonas aeruginosa HS-116 by oral administration in mice. In kind it is functional. Conditions: Pseudomonas aeruginosa, po; read-out: ED50. A digest of the protocol: as §1
The test system of data set [10] is Staphylococcus epidermidis. The data set can be described thus: In vitro antibacterial activity measured as minimum inhibitory concentration was evaluated on Staphylococcus epidermidis ATCC 155-1 (Se). Conditions: Staphylococcus epidermidis, ATCC 155-1; read-out: MIC. In kind it is functional. A digest of the protocol:
as §2

The test system of data set [11] is Enterococcus faecalis. The data set can be described thus: In vitro antibacterial activity measured as minimum inhibitory concentration was evaluated on Streptococcus faecalis ATCC 10541 (Sf). It counts as functional. The note with it: Enterococcus faecalis, ATCC 10541; read-out: MIC. A digest of the protocol:
as §2

Data set [12] relates to Klebsiella pneumoniae. The experiment in a line: In vitro antibacterial activity measured as minimum inhibitory concentration was evaluated on klebsiella pneumoniae ATCC 10031 (Kp). Conditions: Klebsiella pneumoniae, ATCC 10031; read-out: MIC. In kind it is functional. In short, it runs like this:
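Serial 2-fold agar dilution in Mueller Hinton medium, run side by side with reference quinolones.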

For data set [13], the system named is Staphylococcus aureus. The experiment in a line: In vitro antibacterial activity measured as minimum inhibitory concentration was evaluated on Staphylococcus aureus ATCC 25178 (Sa). Conditions: Staphylococcus aureus, ATCC 25178; read-out: MIC. It counts as functional. A digest of the protocol:
as §2

The conditions of data set [14]: mouse, in vivo, po, 50 mg/kg.
In data set [15] the test system is Pseudomonas aeruginosa. The experiment in a line: In vitro antibacterial activity measured as minimum inhibitory concentration was evaluated on Pseudomonas aeruginosa ATCC 10145 (Pa). In kind it is functional. The note with it: Pseudomonas aeruginosa, ATCC 10145; read-out: MIC. In short, it runs like this:
as §2

≈ marks a conversion by molar mass, not a printed value.

Take `CC1C(N)CN1c1c(F)cc2c(=O)c(C(=O)O)cn(C3CC3)c2c1Cl` (centres undefined): the 50% effective dose (ED50) (as a rule, the dose that gives a 50% effect, or the effect in half of the subjects) was determined as 9.6 mg/kg in [1], 2.8 mg/kg in data set [2] and 38 mg/kg in data set [9]. Further, the MIC (in general, the smallest concentration in the dilution series that meets the test's criterion for growth inhibition) in data set [3] came to 0.03 µg/mL (≈ 0.082 µM); in data set [4], 0.015 µg/mL (≈ 0.041 µM); in data set [5], 0.03 µg/mL (≈ 0.082 µM); in [6], 0.03 µg/mL (≈ 0.082 µM); in [7] it was 0.03 µg/mL (≈ 0.082 µM); in data set [8], 0.03 µg/mL (≈ 0.082 µM). In addition, the MIC in data set [10] was found to be 0.03 µg/mL (≈ 0.082 µM); in [11], 0.06 µg/mL (≈ 0.164 µM); in data set [12] it was 0.015 µg/mL (≈ 0.041 µM); in data set [13] it was 0.03 µg/mL (≈ 0.082 µM).
`CCn1cc(C(=O)O)c(=O)c2c(N)c(F)c(N3C[C@H](N)[C@H]3C)c(F)c21`: the minimum inhibitory concentration (MIC) amounted to 0.06 µg/mL (≈ 0.17 µM) in data set [3]; 0.25 µg/mL (≈ 0.71 µM) in data set [4]; 0.25 µg/mL (≈ 0.71 µM) in data set [5]; 0.25 µg/mL (≈ 0.71 µM) in data set [6]; 0.06 µg/mL (≈ 0.17 µM) in data set [7]; 0.06 µg/mL (≈ 0.17 µM) in data set [8]. In addition, the MIC in data set [10] is 0.25 µg/mL (≈ 0.71 µM); in [11], 0.25 µg/mL (≈ 0.71 µM); in data set [12] it was 0.25 µg/mL (≈ 0.71 µM); in data set [13], 0.12 µg/mL (≈ 0.341 µM); in [15] it was 0.5 µg/mL (≈ 1.42 µM). The AUC – broadly, concentration integrated over time – in [14] came to 12500 ng·h/mL.
With `C[C@@H]1[C@@H](N)CN1c1c(F)cc2c(=O)c(C(=O)O)cn(-c3ccc(F)cc3F)c2c1F`, the ED50 in data set [1] is 11.2 mg/kg; in [2], 3 mg/kg; in data set [9] it was 98 mg/kg. The MIC in [3] was determined as 0.25 µg/mL (≈ 0.593 µM); in [4], 0.06 µg/mL (≈ 0.142 µM); in data set [5], 0.12 µg/mL (≈ 0.285 µM); in data set [6], 0.5 µg/mL (≈ 1.19 µM); in [7], 0.06 µg/mL (≈ 0.142 µM); in [8], 0.06 µg/mL (≈ 0.142 µM). For the same compound, the MIC in data set [10] was determined as 0.12 µg/mL (≈ 0.285 µM); in data set [11], 1 µg/mL (≈ 2.37 µM); in data set [12], 0.06 µg/mL (≈ 0.142 µM); in data set [13], 0.12 µg/mL (≈ 0.285 µM); in [15], 0.5 µg/mL (≈ 1.19 µM).
For `C[C@@H]1[C@@H](N)CN1c1cc2c(cc1F)c(=O)c(C(=O)O)cn2C1CC1`, the MIC turned out to be 0.5 µg/mL (≈ 1.51 µM) in data set [3]; 0.25 µg/mL (≈ 0.754 µM) in [4]; 1 µg/mL (≈ 3.02 µM) in data set [5]; 1 µg/mL (≈ 3.02 µM) in data set [6]; 0.25 µg/mL (≈ 0.754 µM) in data set [7]; 0.25 µg/mL (≈ 0.754 µM) in data set [8]. Besides, the minimum inhibitory concentration (MIC) in data set [10] was determined as 1 µg/mL (≈ 3.02 µM); in data set [11] it was 2 µg/mL (≈ 6.04 µM); in [12], 0.25 µg/mL (≈ 0.754 µM); in data set [13] it was 1 µg/mL (≈ 3.02 µM); in data set [15] it was 4 µg/mL (≈ 12.1 µM). The compound also showed an area under the curve (AUC) in [14] of 2200 ng·h/mL.
For the compound `CC1C(N)CN1c1c(F)c(N)c2c(=O)c(C(=O)O)cn(C3CC3)c2c1F` (centres undefined), the 50% effective dose (ED50) in [1] was 8.7 mg/kg; in [2] it was 4.2 mg/kg; in [9] it was 102 mg/kg. Besides, the minimum inhibitory concentration (MIC) was 0.015 µg/mL (≈ 0.0412 µM) in [3]; 0.015 µg/mL (≈ 0.0412 µM) in [4]; 0.015 µg/mL (≈ 0.0412 µM) in [5]; 0.06 µg/mL (≈ 0.165 µM) in [6]; 0.015 µg/mL (≈ 0.0412 µM) in data set [7]; 0.015 µg/mL (≈ 0.0412 µM) in data set [8]. Moreover, the MIC in data set [10] came to 0.015 µg/mL (≈ 0.0412 µM); in data set [11], 0.06 µg/mL (≈ 0.165 µM); in data set [12], 0.015 µg/mL (≈ 0.0412 µM); in data set [13] it was 0.015 µg/mL (≈ 0.0412 µM).
